ChEMBL document CHEMBL2150909, “Imidazo[1,2-a]pyridines: orally active positive allosteric modulators of the metabotropic glutamate 2 receptor” (J Med Chem, 2012)
Active and inactive are the calls of the source. The rule behind the calls is not given here.

Key:
[1] = target: T1, Metabotropic glutamate receptor 2 (Homo sapiens, UniProt Q14416); assay: Agonist activity at human mGlu 2 expressed in CHO cells assessed as [35S]GTPgammaS binding by liquid scintillation analysis; format: functional, cell-based
Method in brief: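 Membranes from butyrate-stimulated (5 mM, 24 h) CHO cells expressing human mGlu2. Preincubated 30 min at 30 °C in HEPES pH 7.4 with NaCl, MgCl2, 50 μM GDP and saponin; modulator 0.3 nM–50 μM, no added glutamate. [35S]GTPγS 0.1 nM final, 30 min at 30 °C, filtered, scintillation counted. Nonspecific binding defined with cold GTP; 11 concentrations in duplicate, ≥3 curves.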

[2] = target: T1, Metabotropic glutamate receptor 2; assay: Agonist activity at human mGlu 2 expressed in CHO cells by PAM assay relative to glutamate; format: functional, cell-based
Method in brief: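 The assay measured [35S]GTPγS binding to membranes from CHO cells expressing human mGluR2. Cells were butyrate-stimulated (5 mM, 24 h) before membranes were prepared. Membranes were preincubated for 30 min at 30 °C in HEPES pH 7.4 buffer (NaCl, MgCl2, 50 μM GDP) with compound (0.3 nM–50 μM, 11 concentrations) plus EC25 glutamate. [35S]GTPγS (0.1 nM final) was then added for 30 min at 30 °C. Bound label was collected by filtration and counted. Runs were done at least in triplicate with duplicate points, and a four-parameter logistic fit gave the values.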

[3] = Metabolic stability of human liver microsomes assessed as compound metabolized at 5 uM after 15 mins; format: ADME, Microsome; details: read-out: Drug metabolism
Method in brief: (§1)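 Test compound at 5 μM incubated 15 min with rat or human liver microsomes; read-out is percent of compound metabolized.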

[4] = Metabolic stability of Sprague-Dawley rat liver microsomes assessed as compound metabolized at 5 uM after 15 mins; format: ADME, Microsome; details: read-out: Drug metabolism; method in brief: as §1
[5] = target: Metabotropic glutamate receptor 1 (Homo sapiens) (UniProt Q13255); assay: Agonist activity at human mGlu 1 expressed in HEK293 cells at 10 uM by Ca+2 assay; format: functional, cell-based
Sequence of Metabotropic glutamate receptor 1 (Homo sapiens) (Q13255 19-1194 limits assumed): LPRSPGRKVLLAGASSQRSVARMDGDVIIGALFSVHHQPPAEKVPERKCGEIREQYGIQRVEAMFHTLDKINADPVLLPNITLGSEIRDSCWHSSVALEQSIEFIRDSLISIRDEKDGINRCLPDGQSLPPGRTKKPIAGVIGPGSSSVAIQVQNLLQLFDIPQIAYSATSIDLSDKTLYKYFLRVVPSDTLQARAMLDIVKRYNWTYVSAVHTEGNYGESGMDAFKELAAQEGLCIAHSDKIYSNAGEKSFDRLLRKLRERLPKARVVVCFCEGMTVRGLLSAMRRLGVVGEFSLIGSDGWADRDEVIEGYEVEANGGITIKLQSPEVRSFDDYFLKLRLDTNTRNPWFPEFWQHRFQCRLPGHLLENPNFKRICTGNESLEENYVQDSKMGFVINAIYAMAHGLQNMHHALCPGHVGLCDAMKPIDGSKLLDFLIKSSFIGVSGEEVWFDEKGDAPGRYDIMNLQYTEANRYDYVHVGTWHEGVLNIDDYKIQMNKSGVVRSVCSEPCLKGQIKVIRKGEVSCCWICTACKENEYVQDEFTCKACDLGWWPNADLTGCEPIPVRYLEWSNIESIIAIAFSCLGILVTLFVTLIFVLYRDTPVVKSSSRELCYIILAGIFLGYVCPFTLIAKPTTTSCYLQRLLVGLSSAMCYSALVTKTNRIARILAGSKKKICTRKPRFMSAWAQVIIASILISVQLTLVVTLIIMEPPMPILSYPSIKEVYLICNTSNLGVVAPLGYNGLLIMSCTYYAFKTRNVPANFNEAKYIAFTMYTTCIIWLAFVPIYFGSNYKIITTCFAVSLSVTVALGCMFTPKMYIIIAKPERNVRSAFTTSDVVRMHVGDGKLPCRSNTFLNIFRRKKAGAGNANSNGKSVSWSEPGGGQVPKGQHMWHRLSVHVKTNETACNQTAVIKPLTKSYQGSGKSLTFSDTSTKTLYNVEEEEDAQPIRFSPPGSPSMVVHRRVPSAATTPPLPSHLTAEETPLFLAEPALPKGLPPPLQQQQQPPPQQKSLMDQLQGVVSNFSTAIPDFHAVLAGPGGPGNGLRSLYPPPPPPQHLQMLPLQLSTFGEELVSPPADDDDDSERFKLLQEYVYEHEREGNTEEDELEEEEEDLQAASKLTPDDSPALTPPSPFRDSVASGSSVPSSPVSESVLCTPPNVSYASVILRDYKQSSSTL
Method in brief: (§2)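 Ca2+ assays on human mGlu1, mGlu3, mGlu5, mGlu7 or mGlu8 receptors, each expressed in HEK293 cells; compound tested at 10 μM for agonist and antagonist activity.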

[6] = target: Metabotropic glutamate receptor 3 (Homo sapiens) (UniProt Q14832); assay: Agonist activity at human mGlu 3 expressed in HEK293 cells at 10 uM by Ca+2 assay; format: functional, cell-based; method in brief: as §2
[7] = target: Metabotropic glutamate receptor 5 (Homo sapiens) (UniProt P41594); assay: Agonist activity at human mGlu 5 expressed in HEK293 cells at 10 uM by Ca+2 assay; format: functional, cell-based; method in brief: as §2
Sequence of Metabotropic glutamate receptor 5 (Homo sapiens) (P41594 21-1212 limits assumed): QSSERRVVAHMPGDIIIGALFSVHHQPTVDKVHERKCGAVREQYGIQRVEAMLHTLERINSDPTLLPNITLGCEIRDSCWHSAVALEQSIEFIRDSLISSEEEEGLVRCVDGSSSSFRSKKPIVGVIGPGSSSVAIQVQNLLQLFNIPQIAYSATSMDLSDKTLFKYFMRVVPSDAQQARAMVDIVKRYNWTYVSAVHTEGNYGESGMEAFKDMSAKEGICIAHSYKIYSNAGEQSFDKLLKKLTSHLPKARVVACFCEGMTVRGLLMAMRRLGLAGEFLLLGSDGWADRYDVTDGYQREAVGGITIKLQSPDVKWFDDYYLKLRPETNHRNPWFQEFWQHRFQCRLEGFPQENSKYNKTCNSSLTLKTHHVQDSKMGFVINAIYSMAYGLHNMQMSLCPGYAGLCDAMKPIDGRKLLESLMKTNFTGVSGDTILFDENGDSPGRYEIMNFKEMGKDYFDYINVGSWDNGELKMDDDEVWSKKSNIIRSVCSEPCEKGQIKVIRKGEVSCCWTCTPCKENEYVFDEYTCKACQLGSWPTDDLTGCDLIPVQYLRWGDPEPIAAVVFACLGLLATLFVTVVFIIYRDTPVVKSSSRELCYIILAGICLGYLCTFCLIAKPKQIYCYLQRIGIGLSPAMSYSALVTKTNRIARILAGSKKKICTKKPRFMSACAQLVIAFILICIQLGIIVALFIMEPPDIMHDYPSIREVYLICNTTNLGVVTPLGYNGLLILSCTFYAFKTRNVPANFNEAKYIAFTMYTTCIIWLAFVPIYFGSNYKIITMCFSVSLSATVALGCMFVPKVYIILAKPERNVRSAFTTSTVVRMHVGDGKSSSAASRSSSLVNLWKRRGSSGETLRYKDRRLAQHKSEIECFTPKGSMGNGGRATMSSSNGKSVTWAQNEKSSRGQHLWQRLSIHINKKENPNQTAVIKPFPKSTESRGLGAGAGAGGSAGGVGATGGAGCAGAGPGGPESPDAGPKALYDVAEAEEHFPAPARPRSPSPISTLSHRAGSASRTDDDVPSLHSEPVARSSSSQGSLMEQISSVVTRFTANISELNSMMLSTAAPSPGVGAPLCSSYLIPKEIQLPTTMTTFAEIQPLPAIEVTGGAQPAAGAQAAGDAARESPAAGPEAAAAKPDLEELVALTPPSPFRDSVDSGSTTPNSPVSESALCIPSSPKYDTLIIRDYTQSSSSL

[8] = target: T2, Metabotropic glutamate receptor 7 (Homo sapiens, UniProt Q14831); assay: Agonist activity at human mGlu 7 expressed in HEK293 cells by Ca+2 assay; format: functional, cell-based
[9] = target: Metabotropic glutamate receptor 8 (Homo sapiens) (UniProt O00222); assay: Agonist activity at human mGlu 8 expressed in HEK293 cells at 10 uM by Ca+2 assay; format: functional, cell-based; method in brief: as §2
Sequence of Metabotropic glutamate receptor 8 (Homo sapiens) (O00222 whole entry): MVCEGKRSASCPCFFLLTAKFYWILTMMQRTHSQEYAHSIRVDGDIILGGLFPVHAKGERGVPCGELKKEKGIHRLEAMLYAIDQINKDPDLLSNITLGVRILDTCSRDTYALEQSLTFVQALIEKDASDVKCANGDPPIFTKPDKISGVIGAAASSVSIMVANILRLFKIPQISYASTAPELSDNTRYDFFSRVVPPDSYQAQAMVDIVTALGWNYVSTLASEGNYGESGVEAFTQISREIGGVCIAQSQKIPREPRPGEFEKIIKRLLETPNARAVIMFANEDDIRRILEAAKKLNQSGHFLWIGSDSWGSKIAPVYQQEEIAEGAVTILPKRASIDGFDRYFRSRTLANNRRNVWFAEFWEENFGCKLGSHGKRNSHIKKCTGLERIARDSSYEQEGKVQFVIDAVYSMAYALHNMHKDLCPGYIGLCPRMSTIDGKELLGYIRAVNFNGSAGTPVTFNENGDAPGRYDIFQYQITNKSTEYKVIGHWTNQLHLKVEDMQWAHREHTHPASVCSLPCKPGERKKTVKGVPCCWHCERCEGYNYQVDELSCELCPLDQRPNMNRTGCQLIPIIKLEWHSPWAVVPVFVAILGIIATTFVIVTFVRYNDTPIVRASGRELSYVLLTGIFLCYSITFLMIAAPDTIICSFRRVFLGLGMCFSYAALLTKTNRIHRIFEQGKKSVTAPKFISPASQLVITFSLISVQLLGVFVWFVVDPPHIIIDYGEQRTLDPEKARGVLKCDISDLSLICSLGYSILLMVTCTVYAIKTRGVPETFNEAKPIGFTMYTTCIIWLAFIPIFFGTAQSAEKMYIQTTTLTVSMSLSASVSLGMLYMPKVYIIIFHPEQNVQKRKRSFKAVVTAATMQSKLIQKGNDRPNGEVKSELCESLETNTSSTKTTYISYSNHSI

[10] = target: Metabotropic glutamate receptor 4 (Homo sapiens) (UniProt Q14833); assay: Agonist activity at human mGlu 4 expressed in L929 cells assessed as [35S]GTPgammaS binding by liquid scintillation counting; format: functional, cell-based
Sequence of Metabotropic glutamate receptor 4 (Homo sapiens) (Q14833 whole entry): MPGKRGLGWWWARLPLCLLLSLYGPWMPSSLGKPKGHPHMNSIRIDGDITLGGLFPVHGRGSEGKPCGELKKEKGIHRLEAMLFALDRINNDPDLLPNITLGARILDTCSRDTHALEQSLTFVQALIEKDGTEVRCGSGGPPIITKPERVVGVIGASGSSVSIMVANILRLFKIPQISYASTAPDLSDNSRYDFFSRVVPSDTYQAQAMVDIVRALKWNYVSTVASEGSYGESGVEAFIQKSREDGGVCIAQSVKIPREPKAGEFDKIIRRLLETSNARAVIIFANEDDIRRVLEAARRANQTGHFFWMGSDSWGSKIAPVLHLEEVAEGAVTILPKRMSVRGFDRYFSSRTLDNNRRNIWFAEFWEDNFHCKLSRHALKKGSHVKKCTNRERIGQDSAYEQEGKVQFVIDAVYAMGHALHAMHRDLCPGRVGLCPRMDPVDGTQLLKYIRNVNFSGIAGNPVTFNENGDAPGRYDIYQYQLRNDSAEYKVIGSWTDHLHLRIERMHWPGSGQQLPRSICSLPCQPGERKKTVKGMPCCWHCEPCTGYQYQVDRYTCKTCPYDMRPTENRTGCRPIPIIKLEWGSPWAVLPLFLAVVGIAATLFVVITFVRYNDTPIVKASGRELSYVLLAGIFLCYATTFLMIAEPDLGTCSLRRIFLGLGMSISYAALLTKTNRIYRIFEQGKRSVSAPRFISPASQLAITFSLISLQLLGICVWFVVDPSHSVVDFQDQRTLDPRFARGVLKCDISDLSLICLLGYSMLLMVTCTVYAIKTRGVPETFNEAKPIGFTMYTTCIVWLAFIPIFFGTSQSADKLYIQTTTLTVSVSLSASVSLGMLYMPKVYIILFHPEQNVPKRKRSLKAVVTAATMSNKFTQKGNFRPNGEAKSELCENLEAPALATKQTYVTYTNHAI
Method in brief: (§3)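 [35S]GTPγS functional assays on human mGlu4 or rat mGlu6 receptors expressed in L929 or CHO cells; agonist and antagonist modes tested at 10 μM.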

[11] = target: Metabotropic glutamate receptor 6 (Rattus norvegicus) (UniProt P35349); assay: Agonist activity at rat mGlu 6 expressed in CHO cells assessed as [35S]GTPgammaS binding by liquid scintillation counting; format: functional, cell-based; method in brief: as §3
Sequence of Metabotropic glutamate receptor 6 (Rattus norvegicus) (P35349 whole entry): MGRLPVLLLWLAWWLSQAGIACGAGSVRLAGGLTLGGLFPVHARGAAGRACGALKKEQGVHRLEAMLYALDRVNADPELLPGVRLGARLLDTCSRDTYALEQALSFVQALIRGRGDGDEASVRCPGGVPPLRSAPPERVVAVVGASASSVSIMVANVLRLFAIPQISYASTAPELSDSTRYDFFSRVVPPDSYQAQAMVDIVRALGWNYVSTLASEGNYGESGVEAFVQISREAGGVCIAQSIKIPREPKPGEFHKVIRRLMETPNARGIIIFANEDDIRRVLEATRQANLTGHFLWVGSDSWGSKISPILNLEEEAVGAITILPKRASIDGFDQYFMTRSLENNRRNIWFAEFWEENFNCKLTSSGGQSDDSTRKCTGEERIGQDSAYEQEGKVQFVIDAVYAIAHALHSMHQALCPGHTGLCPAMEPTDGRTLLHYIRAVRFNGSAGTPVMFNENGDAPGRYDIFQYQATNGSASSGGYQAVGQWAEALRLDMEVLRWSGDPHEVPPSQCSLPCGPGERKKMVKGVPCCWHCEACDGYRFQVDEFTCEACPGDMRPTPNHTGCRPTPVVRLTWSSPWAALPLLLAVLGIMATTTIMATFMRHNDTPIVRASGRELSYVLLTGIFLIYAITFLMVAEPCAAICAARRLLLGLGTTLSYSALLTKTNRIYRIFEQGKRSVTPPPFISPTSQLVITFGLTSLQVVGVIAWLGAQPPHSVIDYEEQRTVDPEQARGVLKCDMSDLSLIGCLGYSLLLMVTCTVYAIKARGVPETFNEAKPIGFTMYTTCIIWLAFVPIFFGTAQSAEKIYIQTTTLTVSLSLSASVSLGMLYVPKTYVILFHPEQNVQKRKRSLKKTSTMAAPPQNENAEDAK

[12] = Cmax in Sprague-Dawley rat at 10 mg/kg, po and 2.5 mg/kg, iv; format: ADME, organism-based; details: in vivo
Method in brief: (§4)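 Rat PK: compounds formulated in 20% HP-β-CD at pH 4 and given orally and intravenously. Values are geometric means of at least two runs ± SEM.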

[13] = Tmax in Sprague-Dawley rat at 10 mg/kg, po and 2.5 mg/kg, iv; format: ADME, organism-based; details: in vivo; method in brief: as §4
[14] = AUC (0 to infinity) in Sprague-Dawley rat at 10 mg/kg, po and 2.5 mg/kg, iv; format: ADME, organism-based; details: plasma; method in brief: as §4
[15] = Half life in Sprague-Dawley rat at 10 mg/kg, po and 2.5 mg/kg, iv; format: ADME, organism-based; details: in vivo; method in brief: as §4
[16] = Clearance in Sprague-Dawley rat at 10 mg/kg, po and 2.5 mg/kg, iv; format: ADME, organism-based; details: in vivo
[17] = Drug uptake in Sprague-Dawley rat brain at 10 mg/kg, sc after 1 hr; format: ADME, organism-based; parameters: dose 10 mg/kg, route subcutaneous; details: read-out: Drug uptake
Method in brief: (§5)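 Brain exposure in male Sprague-Dawley rats after a 10 mg/kg subcutaneous dose, vehicle 20% HP-β-CD at pH 4. Brain level measured in ng/g alongside plasma in ng/mL; geometric mean of at least two runs ± SEM.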

[18] = Drug uptake in Sprague-Dawley rat brain at 10 mg/kg, sc after 2 hrs; format: ADME, organism-based; parameters: dose 10 mg/kg, route subcutaneous; details: read-out: Drug uptake; method in brief: as §5
[19] = Drug uptake in Sprague-Dawley rat brain at 10 mg/kg, sc after 4 hrs; format: ADME, organism-based; parameters: dose 10 mg/kg, route subcutaneous; details: read-out: Drug uptake; method in brief: as §5
[20] = Plasma concentration in Sprague-Dawley rat at 10 mg/kg, sc after 1 hr; format: ADME, organism-based; parameters: dose 10 mg/kg, route subcutaneous
Method in brief: (§6)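 Male Sprague−Dawley rats given 10 mg/kg subcutaneously, vehicle 20% HP-β-CD at pH 4. Plasma (ng/mL) and brain (ng/g) drug levels determined at the listed post-dose time; B/P ratio derived from them. Values are geometric means of at least two runs ± SEM.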

[21] = Plasma concentration in Sprague-Dawley rat at 10 mg/kg, sc after 2 hrs; format: ADME, organism-based; parameters: dose 10 mg/kg, route subcutaneous; method in brief: as §6
[22] = Plasma concentration in Sprague-Dawley rat at 10 mg/kg, sc after 4 hrs; format: ADME, organism-based; parameters: dose 10 mg/kg, route subcutaneous; method in brief: as §6
[23] = Ratio of drug level in brain to plasma of Sprague-Dawley rat at 10 mg/kg, sc after 1 hr; format: ADME, organism-based; parameters: dose 10 mg/kg, route subcutaneous; details: read-out: BPR; method in brief: as §6
[24] = Ratio of drug level in brain to plasma of Sprague-Dawley rat at 10 mg/kg, sc after 2 hrs; format: ADME, organism-based; parameters: dose 10 mg/kg, route subcutaneous; details: read-out: BPR; method in brief: as §6
[25] = Ratio of drug level in brain to plasma of Sprague-Dawley rat at 10 mg/kg, sc after 4 hrs; format: ADME, organism-based; parameters: dose 10 mg/kg, route subcutaneous; details: brain and plasma, read-out: BPR; method in brief: as §6
[26] = target: Metabotropic glutamate receptor 1 (Homo sapiens) (UniProt Q13255); assay: Antagonist activity at human mGlu 1 expressed in HEK293 cells at 10 uM by Ca+2 assay; format: functional, cell-based; method in brief: as §2
[27] = target: Metabotropic glutamate receptor 3 (Homo sapiens) (UniProt Q14832); assay: Antagonist activity at human mGlu 3 expressed in HEK293 cells at 10 uM by Ca+2 assay; format: functional, cell-based; method in brief: as §2
[28] = target: Metabotropic glutamate receptor 5 (Homo sapiens) (UniProt P41594); assay: Antagonist activity at human mGlu 5 expressed in HEK293 cells at 10 uM by Ca+2 assay; format: functional, cell-based; method in brief: as §2
[29] = target: T2, Metabotropic glutamate receptor 7; assay: Antagonist activity at human mGlu 7 expressed in HEK293 cells at 10 uM by Ca+2 assay; format: functional, cell-based; method in brief: as §2
[30] = target: Metabotropic glutamate receptor 8 (Homo sapiens) (UniProt O00222); assay: Antagonist activity at human mGlu 8 expressed in HEK293 cells at 10 uM by Ca+2 assay; format: functional, cell-based; method in brief: as §2
[31] = target: Metabotropic glutamate receptor 4 (Homo sapiens) (UniProt Q14833); assay: Antagonist activity at human mGlu 4 expressed in L929 cells assessed inhibition of [35S]GTPgammaS binding by liquid scintillation counting; format: functional, cell-based; method in brief: as §3
[32] = target: Metabotropic glutamate receptor 6 (Rattus norvegicus) (UniProt P35349); assay: Antagonist activity at rat mGlu 6 expressed in CHO cells assessed as inhibition of [35S]GTPgammaS binding by liquid scintillation counting; format: functional, cell-based; method in brief: as §3
[33] = Oral bioavailability in Sprague-Dawley rat at 10 mg/kg; format: ADME, organism-based; details: in vivo
Method in brief: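 Male Sprague-Dawley rats given 10 mg/kg orally and/or 1.25 mg/kg intravenously; compound formulated in 20% HP-β-CD at pH 4. Cmax, tmax, AUC0−inf, t1/2, clearance and oral bioavailability F derived from plasma levels; geometric mean of at least two runs ± SEM.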

## O[C@H]1CC[C@H](n2ccc3cc(-c4ccn5c(CC(F)(F)F)cnc5c4Cl)ccc32)CC1
[1]
  EC50: 160 nM
[2]
  Emax: 244%
[3]
  metabolised at 0.25 h, 5 µM: 14%
[4]
  metabolised at 0.25 h, 5 µM: 8%
[5]
  Activity: inactive
[6]
  Activity: inactive
[7]
  Activity: inactive
[8]
  EC50: 5200 nM
[9]
  Activity: inactive
[10]
  Activity: inactive
[11]
  Activity: inactive
[12]
  Cmax: 1140 ng/mL
[13]
  Tmax: 3.3 h
[14]
  AUC(0-inf): 10600 ng·h/mL
[15]
  half-life: 4.3 h
[16]
  clearance: 15 mL/min/kg
[17]
  concentration at 1 h: 932 ng/g
[18]
  concentration at 2 h: 1040 ng/g
[19]
  concentration at 4 h: 843 ng/g
[20]
  concentration at 1 h: 3810 ng/mL
[21]
  concentration at 2 h: 3730 ng/mL
[22]
  concentration at 4 h: 1950 ng/mL
[23]
  Kp at 1 h: 0.2
[24]
  Kp at 2 h: 0.3
[25]
  Kp at 4 h: 0.4
[26]
  Activity: inactive
[27]
  Activity: inactive
[28]
  Activity: inactive
[29]
  Activity: inactive
[30]
  Activity: inactive
[31]
  Activity: inactive
[32]
  Activity: inactive
[33]
  bioavailability: 100%
